From ChEMBL document CHEMBL3351385, “Synthesis and preliminary mechanistic evaluation of 5-(p-tolyl)-1-(quinolin-2-yl)pyrazole-3-carboxylic acid amides with potent antiproliferative activity on human cancer cell lines” (Eur J Med Chem, 2014)
Calls of active or inactive are those of the source. The rule behind the calls is not given here.

Legend:
[1] = target: Tyrosine-protein kinase Lck (Homo sapiens) (UniProt P06239); assay: Inhibition of LCK (unknown origin) assessed as remaining enzyme activity at 10 uM by radioactive [33P]-ATP filter binding assay
[2] = target: MAP/microtubule affinity-regulating kinase 3 (Homo sapiens) (UniProt P27448); assay: Inhibition of MARK3 (unknown origin) assessed as remaining enzyme activity at 10 uM by radioactive [33P]-ATP filter binding assay
[3] = target: Mitogen-activated protein kinase kinase kinase 11 (Homo sapiens) (UniProt Q16584); assay: Inhibition of MLK3 (unknown origin) assessed as remaining enzyme activity at 10 uM by radioactive [33P]-ATP filter binding assay
[4] = target: Serine/threonine-protein kinase N2 (Homo sapiens) (UniProt Q16513); assay: Inhibition of PRK2 (unknown origin) assessed as remaining enzyme activity at 10 uM by radioactive [33P]-ATP filter binding assay
[5] = target: MAP kinase-activated protein kinase 3 (Homo sapiens) (UniProt Q16644); assay: Inhibition of MAPKAPK3 (unknown origin) assessed as remaining enzyme activity at 10 uM by radioactive [33P]-ATP filter binding assay
[6] = target: Tyrosine-protein kinase BTK (Homo sapiens) (UniProt Q06187); assay: Inhibition of BTK (unknown origin) assessed as remaining enzyme activity at 10 uM by radioactive [33P]-ATP filter binding assay
How it was run: (§1)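 A single 10 µM concentration was tested across a 140-kinase panel. Activity was measured by a radioactive 33P-ATP filter-binding assay run at the International Center for Kinase Profiling, University of Dundee.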

[7] = target: Serine/threonine-protein kinase pim-1 (Homo sapiens) (UniProt P11309); assay: Inhibition of PIM1 (unknown origin) assessed as remaining enzyme activity at 10 uM by radioactive [33P]-ATP filter binding assay
[8] = target: MAP kinase-activated protein kinase 2 (Homo sapiens) (UniProt P49137); assay: Inhibition of MAPKAPK2 (unknown origin) assessed as remaining enzyme activity at 10 uM by radioactive [33P]-ATP filter binding assay
[9] = Cytotoxicity against human HuH7 cells after 72 hrs by SRB assay; type: functional, cell-based; settings: Huh-7, 72 h
How it was run: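 Cells kept in DMEM with 10% FCS and penicillin/streptomycin at 37°C, 5% CO2. 2000–3000 cells/well were seeded, and medium was refreshed the next day. DMSO solutions were added over 2.5–40 µM with matched DMSO-only controls for 72 h. Cells were then TCA-fixed, stained with 0.4% SRB in 1% acetic acid, solubilized in 10 mM Tris pH 8 and read at 515 nm. Data were normalized to DMSO wells and expressed as mean ±SD.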

[10] = target: Serine/threonine-protein kinase STK11 (Homo sapiens) (UniProt Q15831); assay: Inhibition of LKB1 (unknown origin) assessed as remaining enzyme activity at 10 uM by radioactive [33P]-ATP filter binding assay
[11] = target: Mitogen-activated protein kinase 7 (Homo sapiens) (UniProt Q13164); assay: Inhibition of ERK5 (unknown origin) assessed as remaining enzyme activity at 10 uM by radioactive [33P]-ATP filter binding assay; how it was run: as §1
[12] = target: Mitogen-activated protein kinase kinase kinase 5 (Homo sapiens) (UniProt Q99683); assay: Inhibition of ASK1 (unknown origin) assessed as remaining enzyme activity at 10 uM by radioactive [33P]-ATP filter binding assay; how it was run: as §1
[13] = target: Serine/threonine-protein kinase BRSK2 (Homo sapiens) (UniProt Q8IWQ3); assay: Inhibition of BRSK2 (unknown origin) assessed as remaining enzyme activity at 10 uM by radioactive [33P]-ATP filter binding assay; how it was run: as §1
[14] = target: Mitogen-activated protein kinase 10 (Homo sapiens) (UniProt P53779); assay: Inhibition of JNK3 (unknown origin) assessed as remaining enzyme activity at 10 uM by radioactive [33P]-ATP filter binding assay
[15] = target: Ephrin type-A receptor 2 (Homo sapiens) (UniProt P29317); assay: Inhibition of EPHA2 (unknown origin) assessed as remaining enzyme activity at 10 uM by radioactive [33P]-ATP filter binding assay; how it was run: as §1
[16] = target: Mitogen-activated protein kinase 3 (Homo sapiens) (UniProt P27361); assay: Inhibition of ERK1 (unknown origin) assessed as remaining enzyme activity at 10 uM by radioactive [33P]-ATP filter binding assay; how it was run: as §1
[17] = target: Testis-specific serine/threonine-protein kinase 1 (Homo sapiens) (UniProt Q9BXA7); assay: Inhibition of TSSK1 (unknown origin) assessed as remaining enzyme activity at 10 uM by radioactive [33P]-ATP filter binding assay
[18] = target: Ephrin type-B receptor 4 (Homo sapiens) (UniProt P54760); assay: Inhibition of EPHB4 (unknown origin) assessed as remaining enzyme activity at 10 uM by radioactive [33P]-ATP filter binding assay; how it was run: as §1
[19] = target: Insulin receptor-related protein (Homo sapiens) (UniProt P14616); assay: Inhibition of IRR (unknown origin) assessed as remaining enzyme activity at 10 uM by radioactive [33P]-ATP filter binding assay
[20] = target: Dual specificity tyrosine-phosphorylation-regulated kinase 1A (Homo sapiens) (UniProt Q13627); assay: Inhibition of DYRK1A (unknown origin) assessed as remaining enzyme activity at 10 uM by radioactive [33P]-ATP filter binding assay; how it was run: as §1
[21] = target: Mitogen-activated protein kinase kinase kinase kinase 2 (Homo sapiens) (UniProt Q12851); assay: Inhibition of GCK (unknown origin) assessed as remaining enzyme activity at 10 uM by radioactive [33P]-ATP filter binding assay
[22] = target: Serine/threonine-protein kinase 26 (Homo sapiens) (UniProt Q9P289); assay: Inhibition of MST4 (unknown origin) assessed as remaining enzyme activity at 10 uM by radioactive [33P]-ATP filter binding assay
[23] = target: Mitogen-activated protein kinase 13 (Homo sapiens) (UniProt O15264); assay: Inhibition of p38delta (unknown origin) assessed as remaining enzyme activity at 10 uM by radioactive [33P]-ATP filter binding assay
[24] = target: Tyrosine-protein kinase Yes (Homo sapiens) (UniProt P07947); assay: Inhibition of YES1 (unknown origin) assessed as remaining enzyme activity at 10 uM by radioactive [33P]-ATP filter binding assay
[25] = target: Discoidin domain-containing receptor 2 (Homo sapiens) (UniProt Q16832); assay: Inhibition of DDR2 (unknown origin) assessed as remaining enzyme activity at 10 uM by radioactive [33P]-ATP filter binding assay; how it was run: as §1
[26] = target: Homeodomain-interacting protein kinase 2 (Homo sapiens) (UniProt Q9H2X6); assay: Inhibition of HIPK2 (unknown origin) assessed as remaining enzyme activity at 10 uM by radioactive [33P]-ATP filter binding assay
[27] = target: Myosin light chain kinase, smooth muscle (Homo sapiens) (UniProt Q15746); assay: Inhibition of smMLCK (unknown origin) assessed as remaining enzyme activity at 10 uM by radioactive [33P]-ATP filter binding assay
[28] = tested on: Huh-7; assay: Induction of cell death in human HuH7 cells assessed as DNA fragmentation at cytotoxic IC50 level after 72 hrs by Hoechst 33258 staining based […]; type: functional
How it was run: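 Cells were washed in cold PBS, fixed 10 min in cold methanol and stained with Hoechst 33258 at 3 µg/mL for 5 min in the dark. Nuclear condensation and fragmentation were examined by fluorescence microscopy at 40×.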

Sequence of Discoidin domain-containing receptor 2 (Homo sapiens) (Q16832 whole entry, the tested form may be a part): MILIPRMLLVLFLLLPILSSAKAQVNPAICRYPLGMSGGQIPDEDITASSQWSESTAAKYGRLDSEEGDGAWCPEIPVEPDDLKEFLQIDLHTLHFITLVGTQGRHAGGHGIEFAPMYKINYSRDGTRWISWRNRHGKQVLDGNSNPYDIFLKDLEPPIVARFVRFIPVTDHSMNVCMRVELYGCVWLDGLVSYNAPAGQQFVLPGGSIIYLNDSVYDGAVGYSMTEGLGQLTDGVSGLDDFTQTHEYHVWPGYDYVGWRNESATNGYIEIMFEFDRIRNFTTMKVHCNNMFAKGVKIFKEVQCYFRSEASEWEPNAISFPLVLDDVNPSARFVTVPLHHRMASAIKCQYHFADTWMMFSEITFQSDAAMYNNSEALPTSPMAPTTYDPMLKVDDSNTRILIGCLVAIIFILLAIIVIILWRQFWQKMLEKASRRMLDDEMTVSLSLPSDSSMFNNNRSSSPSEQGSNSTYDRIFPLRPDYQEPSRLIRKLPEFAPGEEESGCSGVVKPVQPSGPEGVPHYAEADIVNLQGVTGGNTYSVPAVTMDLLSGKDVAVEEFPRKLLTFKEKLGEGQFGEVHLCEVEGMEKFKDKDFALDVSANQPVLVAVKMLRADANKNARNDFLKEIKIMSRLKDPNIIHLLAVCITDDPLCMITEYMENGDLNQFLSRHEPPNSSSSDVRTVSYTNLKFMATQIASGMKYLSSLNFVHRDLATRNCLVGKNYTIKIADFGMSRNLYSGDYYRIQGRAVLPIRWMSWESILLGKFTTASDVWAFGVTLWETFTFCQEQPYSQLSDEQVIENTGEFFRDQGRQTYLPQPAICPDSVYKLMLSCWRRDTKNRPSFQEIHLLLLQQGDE
Sequence of Ephrin type-A receptor 2 (Homo sapiens) (P29317 whole entry): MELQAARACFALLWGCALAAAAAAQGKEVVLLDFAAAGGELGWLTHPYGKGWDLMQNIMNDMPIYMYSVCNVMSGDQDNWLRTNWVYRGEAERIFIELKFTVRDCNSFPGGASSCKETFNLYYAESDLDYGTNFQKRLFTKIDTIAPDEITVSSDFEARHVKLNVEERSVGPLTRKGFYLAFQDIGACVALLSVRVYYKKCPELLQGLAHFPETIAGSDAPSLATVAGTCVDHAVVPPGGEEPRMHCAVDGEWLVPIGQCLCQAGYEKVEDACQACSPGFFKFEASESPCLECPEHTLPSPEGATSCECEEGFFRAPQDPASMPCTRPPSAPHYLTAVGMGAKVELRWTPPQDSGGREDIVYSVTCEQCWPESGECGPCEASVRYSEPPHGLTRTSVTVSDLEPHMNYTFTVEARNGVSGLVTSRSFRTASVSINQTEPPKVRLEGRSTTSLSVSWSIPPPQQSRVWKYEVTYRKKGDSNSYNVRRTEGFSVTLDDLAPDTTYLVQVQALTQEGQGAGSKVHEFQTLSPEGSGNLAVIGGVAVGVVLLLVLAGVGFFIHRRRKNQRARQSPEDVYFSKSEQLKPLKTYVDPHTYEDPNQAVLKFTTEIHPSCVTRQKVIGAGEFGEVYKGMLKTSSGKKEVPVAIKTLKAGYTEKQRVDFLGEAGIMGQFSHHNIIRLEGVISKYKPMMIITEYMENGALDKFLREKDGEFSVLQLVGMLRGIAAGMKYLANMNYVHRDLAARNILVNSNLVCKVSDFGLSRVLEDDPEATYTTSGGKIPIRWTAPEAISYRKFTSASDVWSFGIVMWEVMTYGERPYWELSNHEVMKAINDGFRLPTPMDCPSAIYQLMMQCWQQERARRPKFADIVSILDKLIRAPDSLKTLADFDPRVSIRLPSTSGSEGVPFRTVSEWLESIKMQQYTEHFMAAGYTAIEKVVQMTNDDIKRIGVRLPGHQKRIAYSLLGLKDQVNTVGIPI
Sequence of Insulin receptor-related protein (Homo sapiens) (P14616 27-742 limits assumed): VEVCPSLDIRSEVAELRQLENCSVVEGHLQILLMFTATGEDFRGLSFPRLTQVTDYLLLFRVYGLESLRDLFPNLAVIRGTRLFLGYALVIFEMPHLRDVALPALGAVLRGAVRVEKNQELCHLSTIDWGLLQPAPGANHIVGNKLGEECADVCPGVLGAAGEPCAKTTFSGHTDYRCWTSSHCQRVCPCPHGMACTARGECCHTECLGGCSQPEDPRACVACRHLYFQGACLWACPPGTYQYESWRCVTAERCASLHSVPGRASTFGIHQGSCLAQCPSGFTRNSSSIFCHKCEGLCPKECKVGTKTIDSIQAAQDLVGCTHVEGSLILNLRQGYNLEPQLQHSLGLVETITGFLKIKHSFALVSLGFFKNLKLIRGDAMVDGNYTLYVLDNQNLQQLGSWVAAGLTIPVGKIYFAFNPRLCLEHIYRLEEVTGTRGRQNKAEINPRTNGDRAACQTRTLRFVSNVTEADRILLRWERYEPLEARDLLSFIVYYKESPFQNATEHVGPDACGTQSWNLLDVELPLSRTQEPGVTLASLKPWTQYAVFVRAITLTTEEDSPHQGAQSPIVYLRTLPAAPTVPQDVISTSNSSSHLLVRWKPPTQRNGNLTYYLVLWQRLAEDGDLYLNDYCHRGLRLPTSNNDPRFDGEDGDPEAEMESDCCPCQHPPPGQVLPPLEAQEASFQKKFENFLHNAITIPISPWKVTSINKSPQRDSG
Sequence of Insulin receptor-related protein (Homo sapiens) (P14616 747-1297 limits assumed): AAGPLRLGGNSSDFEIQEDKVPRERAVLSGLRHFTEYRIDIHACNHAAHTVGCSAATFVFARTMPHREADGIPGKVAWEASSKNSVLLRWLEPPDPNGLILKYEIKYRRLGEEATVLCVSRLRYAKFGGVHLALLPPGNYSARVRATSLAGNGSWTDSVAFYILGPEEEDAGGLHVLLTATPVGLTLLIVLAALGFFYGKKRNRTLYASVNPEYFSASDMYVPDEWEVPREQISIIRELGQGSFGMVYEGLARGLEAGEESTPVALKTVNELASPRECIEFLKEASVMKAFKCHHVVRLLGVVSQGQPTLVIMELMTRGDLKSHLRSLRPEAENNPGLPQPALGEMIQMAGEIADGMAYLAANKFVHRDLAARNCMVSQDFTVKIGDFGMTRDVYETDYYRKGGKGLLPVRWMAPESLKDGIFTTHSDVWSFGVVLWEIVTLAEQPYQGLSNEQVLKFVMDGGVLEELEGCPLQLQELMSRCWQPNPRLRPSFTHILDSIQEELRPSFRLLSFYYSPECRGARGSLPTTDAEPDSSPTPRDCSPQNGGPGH
Sequence of MAP kinase-activated protein kinase 2 (Homo sapiens) (P49137 whole entry, looked up): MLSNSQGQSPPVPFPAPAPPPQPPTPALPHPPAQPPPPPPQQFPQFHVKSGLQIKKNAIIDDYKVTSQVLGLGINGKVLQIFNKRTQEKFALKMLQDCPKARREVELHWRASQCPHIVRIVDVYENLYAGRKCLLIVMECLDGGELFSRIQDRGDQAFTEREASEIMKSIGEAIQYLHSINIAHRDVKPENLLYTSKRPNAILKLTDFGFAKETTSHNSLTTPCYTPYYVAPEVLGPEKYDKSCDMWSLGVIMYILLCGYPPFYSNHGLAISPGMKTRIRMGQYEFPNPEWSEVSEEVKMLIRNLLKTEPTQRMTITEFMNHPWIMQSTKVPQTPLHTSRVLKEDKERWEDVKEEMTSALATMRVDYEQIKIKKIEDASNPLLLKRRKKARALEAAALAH
Sequence of Mitogen-activated protein kinase 7 (Homo sapiens) (Q13164 2-816 limits assumed): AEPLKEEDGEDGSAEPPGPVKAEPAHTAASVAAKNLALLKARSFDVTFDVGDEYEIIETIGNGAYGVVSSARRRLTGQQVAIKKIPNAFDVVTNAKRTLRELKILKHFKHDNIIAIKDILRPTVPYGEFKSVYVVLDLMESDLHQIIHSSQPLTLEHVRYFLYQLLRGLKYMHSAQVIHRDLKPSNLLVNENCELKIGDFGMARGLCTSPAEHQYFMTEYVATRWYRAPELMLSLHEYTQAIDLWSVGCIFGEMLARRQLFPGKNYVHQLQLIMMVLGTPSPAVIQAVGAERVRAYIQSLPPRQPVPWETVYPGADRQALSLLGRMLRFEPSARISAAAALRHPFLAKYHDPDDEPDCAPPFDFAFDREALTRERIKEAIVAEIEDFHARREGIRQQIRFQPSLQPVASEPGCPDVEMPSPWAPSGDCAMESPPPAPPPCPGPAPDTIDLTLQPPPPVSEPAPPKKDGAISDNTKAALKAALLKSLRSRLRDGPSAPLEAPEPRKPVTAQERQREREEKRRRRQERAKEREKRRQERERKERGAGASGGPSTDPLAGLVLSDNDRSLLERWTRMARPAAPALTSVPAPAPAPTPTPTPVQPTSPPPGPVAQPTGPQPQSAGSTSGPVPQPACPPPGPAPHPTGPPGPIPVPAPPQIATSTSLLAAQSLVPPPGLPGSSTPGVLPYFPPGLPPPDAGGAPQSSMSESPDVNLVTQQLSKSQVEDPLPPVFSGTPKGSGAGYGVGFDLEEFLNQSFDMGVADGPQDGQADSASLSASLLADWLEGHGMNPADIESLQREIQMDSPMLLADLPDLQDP
Sequence of MAP/microtubule affinity-regulating kinase 3 (Homo sapiens) (P27448 whole entry, looked up): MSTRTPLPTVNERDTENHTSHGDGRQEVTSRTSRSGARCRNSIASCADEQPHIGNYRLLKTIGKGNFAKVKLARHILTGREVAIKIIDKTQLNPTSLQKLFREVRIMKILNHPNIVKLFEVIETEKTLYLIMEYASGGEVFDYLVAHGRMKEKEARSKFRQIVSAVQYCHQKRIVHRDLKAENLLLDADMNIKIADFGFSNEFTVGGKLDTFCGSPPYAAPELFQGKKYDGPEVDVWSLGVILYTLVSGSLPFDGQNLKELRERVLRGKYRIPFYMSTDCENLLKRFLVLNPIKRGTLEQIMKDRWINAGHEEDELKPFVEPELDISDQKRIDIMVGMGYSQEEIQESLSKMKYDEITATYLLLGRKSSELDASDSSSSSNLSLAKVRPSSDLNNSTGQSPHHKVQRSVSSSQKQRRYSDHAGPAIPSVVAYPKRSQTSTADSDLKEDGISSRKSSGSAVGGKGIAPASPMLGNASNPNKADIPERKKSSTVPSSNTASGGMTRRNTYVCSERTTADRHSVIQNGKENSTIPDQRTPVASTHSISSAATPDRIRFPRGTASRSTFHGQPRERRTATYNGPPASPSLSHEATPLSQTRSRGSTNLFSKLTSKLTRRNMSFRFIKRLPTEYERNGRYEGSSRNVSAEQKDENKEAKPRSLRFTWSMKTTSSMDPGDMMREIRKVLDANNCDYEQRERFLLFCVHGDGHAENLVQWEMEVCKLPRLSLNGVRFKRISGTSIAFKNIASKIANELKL

SMILES: Cc1ccc(-c2cc(C(=O)Nc3ccnc(Cl)c3)nn2-c2ccc3ccccc3n2)cc1
- Activity [1]: 99%
- Activity [2]: 103%
- Activity [3]: 76%
- Activity [4]: 98%
- Activity [5]: 94%
- Activity [6]: 92%
- Activity [7]: 118%
- Activity [8]: 84%
- IC50 [9]: 1.6 µM
- Activity [10]: 115%
- Activity [11]: 74%
- Activity [12]: 97%
- Activity [13]: 102%
- Activity [14]: 95%
- Activity [15]: 111%
- Activity [16]: 103%
- Activity [17]: 90%
- Activity [18]: 125%
- Activity [19]: 100%
- Activity [20]: 68%
- Activity [21]: 112%
- Activity [22]: 110%
- Activity [23]: 87%
- Activity [24]: 108%
- Activity [25]: 113%
- Activity [26]: 124%
- Activity [27]: 103%
- Activity [28]: Active
